{"source": "paper PMC11684312", "about": "(Nature chemistry, 2024)", "key": {"WT LIMK1-NanoLuc": {"molecular_target": "WT LIMK1-NanoLuc (Homo sapiens, UniProt P53667)", "sequence (P53667 whole entry)": "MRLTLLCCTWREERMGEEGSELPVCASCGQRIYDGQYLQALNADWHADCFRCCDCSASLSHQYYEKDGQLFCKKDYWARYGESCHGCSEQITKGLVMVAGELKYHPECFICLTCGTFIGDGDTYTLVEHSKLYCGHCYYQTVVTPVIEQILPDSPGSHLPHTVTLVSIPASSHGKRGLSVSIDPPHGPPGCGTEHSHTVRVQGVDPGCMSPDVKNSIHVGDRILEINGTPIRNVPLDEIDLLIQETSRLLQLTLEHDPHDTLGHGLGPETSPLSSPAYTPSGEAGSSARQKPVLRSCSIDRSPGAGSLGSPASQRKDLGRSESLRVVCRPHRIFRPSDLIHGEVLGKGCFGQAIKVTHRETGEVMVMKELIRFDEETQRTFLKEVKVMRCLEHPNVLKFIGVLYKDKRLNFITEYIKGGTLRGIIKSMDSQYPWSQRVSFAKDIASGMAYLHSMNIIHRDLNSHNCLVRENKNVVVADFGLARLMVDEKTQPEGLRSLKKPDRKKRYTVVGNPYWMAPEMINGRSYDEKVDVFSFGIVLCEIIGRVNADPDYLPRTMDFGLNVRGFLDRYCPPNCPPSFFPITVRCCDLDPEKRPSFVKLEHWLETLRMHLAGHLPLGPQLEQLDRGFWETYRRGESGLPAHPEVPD", "assay": "LIMK1 NanoBRET target engagement assay, WT", "format": "cell-based", "conditions": "HEK293T cells, 0.5 μM K-10 tracer, 3 h", "summary_of_the_method": "(§1)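 HEK293T cells in Opti-MEM without phenol red with 1% FBS (2x10^5 cells/mL) were transfected with WT or C349A LIMK1-NanoLuc plasmid (1 μg/mL) plus carrier DNA (9 μg/mL) for 20 h at 37 °C/5% CO2. K-10 tracer and test compound (diluted from 1000x DMSO stocks) were added for 3 h at 37 °C. Donor 450 nm and acceptor 610 nm were read after substrate/inhibitor (2 min, RT). Untransfected background was subtracted, mBU calculated, then normalized to DMSO. Triplicate wells.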"}, "C349A LIMK1-NanoLuc": {"molecular_target": "C349A LIMK1-NanoLuc (Homo sapiens, UniProt P53667, C349A)", "sequence (P53667 whole entry C349A)": "as the sequence (P53667 whole entry) above, with C349A counted along it", "assay": "LIMK1 NanoBRET target engagement assay, C349A", "format": "cell-based", "conditions": "HEK293T cells, C349A-LIMK1 mutant, 3 h", "summary_of_the_method": "as §1"}}}
{"compound": "COc1ccc(N(C(=O)Nc2c(C)cccc2C)c2cc(Nc3ccc(N4CCN(C)CC4)cc3)ncn2)c(OC)c1", "note": "[HG-9-91-01]", "values": [{"measurement": "BRET signal (NanoBRET K-10 tracer)", "setting": "WT LIMK1-NanoLuc", "value": "decreased NanoBRET signals"}, {"measurement": "BRET signal (NanoBRET K-10 tracer)", "setting": "C349A LIMK1-NanoLuc", "value": "decreased NanoBRET signals"}]}
